Results published in ChEMBL document CHEMBL5029150, “Controlling Intramolecular Interactions in the Design of Selective, High-Affinity Ligands for the CREBBP Bromodomain” (J Med Chem, 2021).
Activity calls are given as the source filed them. No cut-off for these calls is given here.

Tests used:
CREB-binding protein = CREB-binding protein (Homo sapiens, UniProt Q92793); experiment: Binding affinity to human CREBBP bromodomain expressed in Escherichia coli BL21 (DE3)-RIL assessed as dissociation constant by ITC assay
[1] = target: T1, CREB-binding protein/Histone acetyltransferase p300 (Homo sapiens) (UniProt Q09472+Q92793); experiment: Inhibition of CREBBP/EP300 in human HCT-116 cells assessed as reduction in c-Myc expression at 10 uM for 24 hrs by Western blot analysis; assay type: cell-based
Outline: (§1)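 HCT116 human colorectal cancer cells were exposed to ligand at 10 μM for 6, 16 or 24 h. c-Myc, H3K18Ac and H3K27Ac levels were read by western blot, with acetylation marks expressed relative to the t = 0 level.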

[2] = target: T1, CREB-binding protein/Histone acetyltransferase p300 (Homo sapiens); experiment: Inhibition of CREBBP/EP300 in human HCT-116 cells assessed as reduction in c-Myc mRNA expression at 10 uM by Q-PCR analysis; assay type: cell-based
[3] = target: T1, CREB-binding protein/Histone acetyltransferase p300 (Homo sapiens); experiment: Inhibition of CREBBP/EP300 in human HCT-116 cells assessed as reduction in H3K27Ac at 10 uM for 6 hrs by Western blot analysis; assay type: cell-based; outline: as §1
[4] = target: T1, CREB-binding protein/Histone acetyltransferase p300 (Homo sapiens); experiment: Inhibition of CREBBP/EP300 in human HCT-116 cells assessed as reduction in H3K18Ac at 10 uM for 24 hrs by Western blot analysis; assay type: cell-based; outline: as §1
[5] = target: Bromodomain-containing protein 4 (Homo sapiens, UniProt O60885); experiment: Binding affinity to human BRD4 bromodomain 1 assessed as dissociation constant by ITC assay
[6] = target: T1, CREB-binding protein/Histone acetyltransferase p300 (Homo sapiens); experiment: Inhibition of CREBBP/EP300 in human HCT-116 cells assessed as reduction in c-Myc protein expression at 10 uM for 6 hrs by Western blot analysis; assay type: cell-based; outline: as §1
[7] = target: T1, CREB-binding protein/Histone acetyltransferase p300 (Homo sapiens); experiment: Inhibition of CREBBP/EP300 in human HCT-116 cells assessed as reduction in H3K18Ac at 10 uM for 6 hrs by Western blot analysis; assay type: cell-based; outline: as §1
[8] = target: T1, CREB-binding protein/Histone acetyltransferase p300 (Homo sapiens); experiment: Inhibition of CREBBP/EP300 in human HCT-116 cells assessed as reduction in H3K27Ac at 10 uM for 24 hrs by Western blot analysis; assay type: cell-based; outline: as §1

T1 sequence (Q09472 whole entry, looked up): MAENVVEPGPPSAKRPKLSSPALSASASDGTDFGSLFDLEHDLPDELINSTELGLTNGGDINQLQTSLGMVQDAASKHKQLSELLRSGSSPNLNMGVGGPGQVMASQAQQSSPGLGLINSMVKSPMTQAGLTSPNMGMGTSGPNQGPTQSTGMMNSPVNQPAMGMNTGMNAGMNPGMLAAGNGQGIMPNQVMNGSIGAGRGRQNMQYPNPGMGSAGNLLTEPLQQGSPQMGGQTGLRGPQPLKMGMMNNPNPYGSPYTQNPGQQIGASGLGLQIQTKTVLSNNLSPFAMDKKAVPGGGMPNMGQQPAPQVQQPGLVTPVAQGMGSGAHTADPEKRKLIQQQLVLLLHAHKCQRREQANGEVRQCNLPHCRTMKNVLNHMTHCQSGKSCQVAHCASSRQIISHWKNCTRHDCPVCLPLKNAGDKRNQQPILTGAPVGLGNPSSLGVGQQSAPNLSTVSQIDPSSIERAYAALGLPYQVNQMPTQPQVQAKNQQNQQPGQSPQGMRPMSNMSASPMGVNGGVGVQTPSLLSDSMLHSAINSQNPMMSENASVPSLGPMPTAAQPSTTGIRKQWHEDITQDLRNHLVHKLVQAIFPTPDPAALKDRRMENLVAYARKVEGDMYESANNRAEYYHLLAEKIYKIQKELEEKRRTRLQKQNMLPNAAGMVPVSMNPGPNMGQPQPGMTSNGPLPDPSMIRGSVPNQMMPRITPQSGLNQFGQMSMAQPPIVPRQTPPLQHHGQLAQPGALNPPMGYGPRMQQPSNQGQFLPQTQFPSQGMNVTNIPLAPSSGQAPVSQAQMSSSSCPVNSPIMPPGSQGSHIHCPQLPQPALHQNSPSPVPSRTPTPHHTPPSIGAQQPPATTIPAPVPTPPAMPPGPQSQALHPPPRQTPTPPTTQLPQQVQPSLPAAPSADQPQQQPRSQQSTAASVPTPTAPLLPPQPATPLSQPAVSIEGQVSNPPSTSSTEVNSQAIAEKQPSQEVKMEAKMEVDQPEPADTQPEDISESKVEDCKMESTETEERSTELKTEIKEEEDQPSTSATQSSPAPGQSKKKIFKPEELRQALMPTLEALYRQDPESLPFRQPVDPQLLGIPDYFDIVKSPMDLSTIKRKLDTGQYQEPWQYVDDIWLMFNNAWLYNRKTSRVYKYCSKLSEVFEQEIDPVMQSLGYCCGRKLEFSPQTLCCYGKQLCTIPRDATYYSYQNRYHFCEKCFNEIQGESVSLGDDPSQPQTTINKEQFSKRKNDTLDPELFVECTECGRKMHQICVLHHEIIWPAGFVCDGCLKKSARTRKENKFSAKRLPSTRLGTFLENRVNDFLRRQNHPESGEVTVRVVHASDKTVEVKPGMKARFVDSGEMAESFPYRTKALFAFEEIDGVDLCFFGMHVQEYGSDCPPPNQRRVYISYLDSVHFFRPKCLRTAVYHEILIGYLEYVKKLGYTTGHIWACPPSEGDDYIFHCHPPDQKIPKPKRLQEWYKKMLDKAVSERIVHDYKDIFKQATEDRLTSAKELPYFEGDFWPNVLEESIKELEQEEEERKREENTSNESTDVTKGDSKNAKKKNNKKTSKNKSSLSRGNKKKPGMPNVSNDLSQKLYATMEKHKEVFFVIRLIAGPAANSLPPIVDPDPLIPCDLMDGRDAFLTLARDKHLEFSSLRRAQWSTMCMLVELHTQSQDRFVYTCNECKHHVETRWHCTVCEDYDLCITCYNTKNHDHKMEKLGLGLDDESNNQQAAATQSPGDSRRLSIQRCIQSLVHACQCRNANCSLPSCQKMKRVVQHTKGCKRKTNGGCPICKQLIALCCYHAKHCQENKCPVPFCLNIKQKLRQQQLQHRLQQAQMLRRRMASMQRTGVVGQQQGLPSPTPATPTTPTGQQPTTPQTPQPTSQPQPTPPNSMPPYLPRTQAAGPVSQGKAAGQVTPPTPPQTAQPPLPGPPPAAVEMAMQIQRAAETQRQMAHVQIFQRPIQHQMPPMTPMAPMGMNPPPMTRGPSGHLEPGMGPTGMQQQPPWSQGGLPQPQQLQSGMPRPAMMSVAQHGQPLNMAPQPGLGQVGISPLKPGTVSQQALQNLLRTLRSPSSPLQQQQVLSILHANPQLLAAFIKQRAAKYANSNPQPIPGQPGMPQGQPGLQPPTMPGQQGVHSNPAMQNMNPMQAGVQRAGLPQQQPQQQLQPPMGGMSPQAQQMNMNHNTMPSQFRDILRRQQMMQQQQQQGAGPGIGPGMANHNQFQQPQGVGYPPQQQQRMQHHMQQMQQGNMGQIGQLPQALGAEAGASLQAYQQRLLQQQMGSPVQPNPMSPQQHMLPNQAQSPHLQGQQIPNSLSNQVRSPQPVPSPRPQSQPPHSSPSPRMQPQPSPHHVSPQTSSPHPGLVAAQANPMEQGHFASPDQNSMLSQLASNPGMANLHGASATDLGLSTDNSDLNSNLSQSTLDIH
T1 sequence (Q92793 whole entry, looked up): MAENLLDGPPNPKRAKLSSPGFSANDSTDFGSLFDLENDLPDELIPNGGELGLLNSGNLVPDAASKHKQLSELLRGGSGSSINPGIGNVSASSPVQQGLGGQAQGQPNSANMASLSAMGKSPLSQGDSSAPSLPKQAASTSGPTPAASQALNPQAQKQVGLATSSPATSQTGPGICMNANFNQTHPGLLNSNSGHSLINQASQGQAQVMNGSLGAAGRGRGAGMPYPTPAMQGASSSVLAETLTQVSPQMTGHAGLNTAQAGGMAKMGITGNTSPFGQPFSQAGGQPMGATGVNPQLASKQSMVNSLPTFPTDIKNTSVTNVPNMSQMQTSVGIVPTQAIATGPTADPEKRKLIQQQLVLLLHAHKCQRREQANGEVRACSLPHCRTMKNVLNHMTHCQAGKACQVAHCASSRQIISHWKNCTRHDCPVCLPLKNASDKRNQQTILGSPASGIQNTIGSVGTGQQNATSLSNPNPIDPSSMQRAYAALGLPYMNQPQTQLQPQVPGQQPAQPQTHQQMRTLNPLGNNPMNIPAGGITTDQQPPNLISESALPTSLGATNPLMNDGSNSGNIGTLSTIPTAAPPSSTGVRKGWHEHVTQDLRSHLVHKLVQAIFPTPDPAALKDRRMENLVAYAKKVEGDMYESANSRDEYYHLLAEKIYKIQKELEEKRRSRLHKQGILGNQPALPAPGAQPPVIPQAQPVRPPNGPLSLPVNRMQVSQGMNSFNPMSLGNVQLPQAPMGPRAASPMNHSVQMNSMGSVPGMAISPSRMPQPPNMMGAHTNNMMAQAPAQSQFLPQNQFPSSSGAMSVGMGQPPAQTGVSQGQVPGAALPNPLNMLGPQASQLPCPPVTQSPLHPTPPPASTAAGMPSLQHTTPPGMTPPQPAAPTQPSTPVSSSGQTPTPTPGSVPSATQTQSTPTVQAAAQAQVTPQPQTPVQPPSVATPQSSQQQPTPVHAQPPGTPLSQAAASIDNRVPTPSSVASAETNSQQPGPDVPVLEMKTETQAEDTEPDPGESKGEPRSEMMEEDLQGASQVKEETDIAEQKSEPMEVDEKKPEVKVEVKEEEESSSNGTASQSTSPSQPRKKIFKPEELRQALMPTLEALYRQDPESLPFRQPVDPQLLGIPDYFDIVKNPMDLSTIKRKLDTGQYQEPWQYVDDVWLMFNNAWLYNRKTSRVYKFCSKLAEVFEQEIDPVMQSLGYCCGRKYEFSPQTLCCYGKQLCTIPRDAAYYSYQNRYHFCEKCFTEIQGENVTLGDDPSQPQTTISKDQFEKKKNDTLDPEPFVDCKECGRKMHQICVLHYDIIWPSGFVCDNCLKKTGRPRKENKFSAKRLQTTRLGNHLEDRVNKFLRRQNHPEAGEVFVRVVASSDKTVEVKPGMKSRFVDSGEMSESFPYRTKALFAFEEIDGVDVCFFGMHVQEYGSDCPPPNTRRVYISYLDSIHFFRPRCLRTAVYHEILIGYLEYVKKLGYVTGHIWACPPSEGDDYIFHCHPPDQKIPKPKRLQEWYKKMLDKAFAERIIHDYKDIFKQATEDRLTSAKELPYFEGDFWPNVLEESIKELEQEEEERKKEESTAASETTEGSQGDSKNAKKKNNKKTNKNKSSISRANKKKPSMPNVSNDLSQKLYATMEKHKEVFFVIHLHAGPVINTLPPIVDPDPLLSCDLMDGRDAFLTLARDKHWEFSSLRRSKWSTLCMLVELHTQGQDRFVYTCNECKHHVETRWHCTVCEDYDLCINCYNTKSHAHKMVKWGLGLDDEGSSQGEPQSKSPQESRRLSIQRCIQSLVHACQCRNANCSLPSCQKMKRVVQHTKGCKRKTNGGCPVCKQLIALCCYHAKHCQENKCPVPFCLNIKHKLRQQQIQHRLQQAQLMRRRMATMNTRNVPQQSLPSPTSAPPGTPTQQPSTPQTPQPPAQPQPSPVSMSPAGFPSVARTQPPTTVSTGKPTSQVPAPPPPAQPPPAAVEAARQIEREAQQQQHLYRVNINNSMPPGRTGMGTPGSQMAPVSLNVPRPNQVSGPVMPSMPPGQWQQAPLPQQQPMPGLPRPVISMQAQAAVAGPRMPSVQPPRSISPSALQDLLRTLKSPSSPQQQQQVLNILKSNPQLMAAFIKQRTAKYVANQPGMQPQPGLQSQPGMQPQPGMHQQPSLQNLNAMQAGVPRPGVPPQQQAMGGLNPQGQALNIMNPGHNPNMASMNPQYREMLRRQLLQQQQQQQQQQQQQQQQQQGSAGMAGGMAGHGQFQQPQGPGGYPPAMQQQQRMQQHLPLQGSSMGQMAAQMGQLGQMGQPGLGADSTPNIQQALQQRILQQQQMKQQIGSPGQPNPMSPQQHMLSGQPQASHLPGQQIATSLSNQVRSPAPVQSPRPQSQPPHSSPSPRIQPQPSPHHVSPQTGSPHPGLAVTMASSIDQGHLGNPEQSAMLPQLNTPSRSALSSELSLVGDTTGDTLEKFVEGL
CREB-binding protein, sequence (Q92793 whole entry): as the sequence (Q92793 whole entry, looked up) above

SMILES	Kd (CREB-binding protein)	inhibition [1]	inhibition [2]	inhibition [3] [%]	inhibition [4] [%]	Kd [5]	inhibition [6]	inhibition [7] [%]	inhibition [8] [%]
COc1ccc2c(c1)N(CCC/C=C/c1cccc3c1N[C@@H](C)CC(=O)N3)CCC2	Not Active	inactive							
COc1ccc2c(c1)N(CCC/C=C/c1cccc3c1N[C@H](C)CC(=O)N3)CCC2			Active	70	30	Not Active	Active	70	30
